Measurements published in ChEMBL document CHEMBL3244011, “(Aryloxy)[p-(aryloxy)phenyl]- and (aryloxy)[p-(arylthio)phenyl]acetic acids and esters as hypolipidemic agents” (1979).

Test system: Rattus norvegicus
Assay: Hypolipidemic activity in COBBS-CD rat assessed as reduction in serum triglyceride level at 0.01% administered with chow diet after 5 days relative to control
Assay type: functional
Parameters: scale not given: the % may be the effect or the level left
How it was run: (§1)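 The compound was given in ground chow at 0.1, 0.03 or 0.01% w/w (about 100, 30 and 10 mg/kg) to male COBBS-CD rats (n=4; solvent-chow controls n=8) for 5 days ad libitum. Rats were killed by decapitation and blood collected. Serum triglycerides were assayed by an automated method and compared with controls; ± values are SD.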

SMILES	Activity [%]
COC(=O)C(Oc1ccc(Cl)c(Cl)c1)c1ccc(Oc2ccc(Cl)cc2)cc1 (stereo not given)	14
COC(=O)C(Oc1ccc(C(C)(C)C)cc1Cl)c1ccc(Oc2ccc(Cl)cc2)cc1 (stereo not given)	25
COC(=O)C(Oc1cc(C(C)(C)C)cc(C(C)(C)C)c1)c1ccc(Oc2ccc(Cl)cc2)cc1 (stereo not given)	23
COC(=O)C(Oc1ccc(C(C)(C)C)cc1)c1ccc(Sc2ccc(Cl)cc2)cc1 (stereo not given)	45
O=C(O)C(Oc1ccc(Oc2ccccc2)cc1)c1ccc(Oc2ccc(Cl)cc2)cc1 (stereo not given)	53
COC(=O)C(Oc1ccc(C23CC4CC(CC(C4)C2)C3)cc1)c1ccc(Oc2ccc(Cl)cc2)cc1 (stereo not given)	11
COC(=O)C(Oc1cc(C)c(Cl)c(C)c1)c1ccc(Oc2ccc(Cl)cc2)cc1 (stereo not given)	33
COC(=O)C(Oc1ccc(Cl)cc1)c1ccc(Oc2cccc(C(F)(F)F)c2)cc1 (stereo not given)	35
COC(=O)C(Oc1ccc(C(C)(C)C)cc1)c1ccc(Oc2ccc(Cl)c3ccccc23)cc1 (stereo not given)	29
COC(=O)C(Oc1ccc(C(C)(C)C)cc1)c1ccc(Oc2ccc([N+](=O)[O-])cc2)cc1 (stereo not given)	34
COC(=O)C(Oc1ccc(Cl)c2ccccc12)c1ccc(Oc2ccc(Cl)cc2)cc1 (stereo not given)	-15
COC(=O)C(Oc1ccc2c(c1)CCC2)c1ccc(Oc2ccc(Cl)cc2)cc1 (stereo not given)	37
O=C(O)C(Oc1ccc(Cl)cc1)c1ccc(Oc2ccc(Cl)cc2)cc1 (stereo not given)	34
COC(=O)C(Oc1ccc(Cl)c(C)c1)c1ccc(Oc2ccc(Cl)cc2)cc1 (stereo not given)	28
COC(=O)C(Oc1ccc(Cl)cc1)c1ccc(Oc2ccc(Cl)c3ccccc23)cc1 (stereo not given)	33

Test system: Rattus norvegicus
Assay: Hypolipidemic activity in COBBS-CD rat assessed as reduction in serum sterol level at 0.01% administered with chow diet after 5 days relative to control
Assay type: functional
Parameters: scale not given: the % may be the effect or the level left
How it was run: (§2)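 Male COBBS-CD rats, four per treated group and eight per control group. The compound was mixed into ground rat chow at 0.1, 0.03 or 0.01% w/w (about 100, 30 and 10 mg/kg). Control chow received only the mixing solvent (methanol-chloroform 1:3 v/v). Food and water were ad libitum for 5 days, then rats were decapitated and blood collected. Serum sterols were measured by an automated method and expressed relative to controls; ± values are SD.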

SMILES	Activity [%]
COC(=O)C(Oc1ccc(Cl)c(Cl)c1)c1ccc(Oc2ccc(Cl)cc2)cc1 (stereo not given)	5
COC(=O)C(Oc1ccc(C(C)(C)C)cc1Cl)c1ccc(Oc2ccc(Cl)cc2)cc1 (stereo not given)	17
COC(=O)C(Oc1cc(C(C)(C)C)cc(C(C)(C)C)c1)c1ccc(Oc2ccc(Cl)cc2)cc1 (stereo not given)	-30
COC(=O)C(Oc1ccc(C(C)(C)C)cc1)c1ccc(Sc2ccc(Cl)cc2)cc1 (stereo not given)	10
O=C(O)C(Oc1ccc(Oc2ccccc2)cc1)c1ccc(Oc2ccc(Cl)cc2)cc1 (stereo not given)	13
COC(=O)C(Oc1ccc(C23CC4CC(CC(C4)C2)C3)cc1)c1ccc(Oc2ccc(Cl)cc2)cc1 (stereo not given)	14
COC(=O)C(Oc1cc(C)c(Cl)c(C)c1)c1ccc(Oc2ccc(Cl)cc2)cc1 (stereo not given)	0
COC(=O)C(Oc1ccc(Cl)cc1)c1ccc(Oc2cccc(C(F)(F)F)c2)cc1 (stereo not given)	8
COC(=O)C(Oc1ccc(C(C)(C)C)cc1)c1ccc(Oc2ccc(Cl)c3ccccc23)cc1 (stereo not given)	16
COC(=O)C(Oc1ccc(C(C)(C)C)cc1)c1ccc(Oc2ccc([N+](=O)[O-])cc2)cc1 (stereo not given)	-3
COC(=O)C(Oc1ccc(Cl)c2ccccc12)c1ccc(Oc2ccc(Cl)cc2)cc1 (stereo not given)	-18
COC(=O)C(Oc1ccc2c(c1)CCC2)c1ccc(Oc2ccc(Cl)cc2)cc1 (stereo not given)	26
O=C(O)C(Oc1ccc(Cl)cc1)c1ccc(Oc2ccc(Cl)cc2)cc1 (stereo not given)	12
COC(=O)C(Oc1ccc(Cl)c(C)c1)c1ccc(Oc2ccc(Cl)cc2)cc1 (stereo not given)	34
COC(=O)C(Oc1ccc(Cl)cc1)c1ccc(Oc2ccc(Cl)c3ccccc23)cc1 (stereo not given)	6

Test system: Rattus norvegicus
Assay: Hypolipidemic activity in COBBS-CD rat assessed as reduction in serum triglyceride level at 0.1% administered with chow diet after 5 days relative to control
Assay type: functional
Parameters: scale not given: the % may be the effect or the level left
How it was run: as §1

SMILES	Activity [%]
COC(=O)C(Oc1ccc(Cl)c(Cl)c1)c1ccc(Oc2ccc(Cl)cc2)cc1 (stereo not given)	67
COC(=O)C(Oc1ccc(C(C)(C)C)cc1Cl)c1ccc(Oc2ccc(Cl)cc2)cc1 (stereo not given)	64
COC(=O)C(Oc1cc(C(C)(C)C)cc(C(C)(C)C)c1)c1ccc(Oc2ccc(Cl)cc2)cc1 (stereo not given)	7
COC(=O)C(Oc1ccc(C(C)(C)C)cc1)c1ccc(Sc2ccc(Cl)cc2)cc1 (stereo not given)	59
O=C(O)C(Oc1ccc(Oc2ccccc2)cc1)c1ccc(Oc2ccc(Cl)cc2)cc1 (stereo not given)	54
COC(=O)C(Oc1ccc(C23CC4CC(CC(C4)C2)C3)cc1)c1ccc(Oc2ccc(Cl)cc2)cc1 (stereo not given)	17
COC(=O)C(Oc1cc(C)c(Cl)c(C)c1)c1ccc(Oc2ccc(Cl)cc2)cc1 (stereo not given)	66
COC(=O)C(Oc1ccc(Cl)cc1)c1ccc(Oc2cccc(C(F)(F)F)c2)cc1 (stereo not given)	50
COC(=O)C(Oc1ccc(C(C)(C)C)cc1)c1ccc(Oc2ccc(Cl)c3ccccc23)cc1 (stereo not given)	56
COC(=O)C(Oc1ccc(C(C)(C)C)cc1)c1ccc(Oc2ccc([N+](=O)[O-])cc2)cc1 (stereo not given)	51
COC(=O)C(Oc1ccc(Cl)c2ccccc12)c1ccc(Oc2ccc(Cl)cc2)cc1 (stereo not given)	32
COC(=O)C(Oc1ccc2c(c1)CCC2)c1ccc(Oc2ccc(Cl)cc2)cc1 (stereo not given)	52
O=C(O)C(Oc1ccc(Cl)cc1)c1ccc(Oc2ccc(Cl)cc2)cc1 (stereo not given)	60
COC(=O)C(Oc1ccc(Cl)c(C)c1)c1ccc(Oc2ccc(Cl)cc2)cc1 (stereo not given)	54
COC(=O)C(Oc1ccc(Cl)cc1)c1ccc(Oc2ccc(Cl)c3ccccc23)cc1 (stereo not given)	38

Test system: Rattus norvegicus
Assay: Hypolipidemic activity in COBBS-CD rat assessed as reduction in serum triglyceride level at 0.03% administered with chow diet after 5 days relative to control
Assay type: functional
Parameters: scale not given: the % may be the effect or the level left
How it was run: as §1

SMILES	Activity [%]
COC(=O)C(Oc1ccc(Cl)c(Cl)c1)c1ccc(Oc2ccc(Cl)cc2)cc1 (stereo not given)	60
COC(=O)C(Oc1ccc(C(C)(C)C)cc1Cl)c1ccc(Oc2ccc(Cl)cc2)cc1 (stereo not given)	50
COC(=O)C(Oc1cc(C(C)(C)C)cc(C(C)(C)C)c1)c1ccc(Oc2ccc(Cl)cc2)cc1 (stereo not given)	-7
COC(=O)C(Oc1ccc(C(C)(C)C)cc1)c1ccc(Sc2ccc(Cl)cc2)cc1 (stereo not given)	56
O=C(O)C(Oc1ccc(Oc2ccccc2)cc1)c1ccc(Oc2ccc(Cl)cc2)cc1 (stereo not given)	38
COC(=O)C(Oc1ccc(C23CC4CC(CC(C4)C2)C3)cc1)c1ccc(Oc2ccc(Cl)cc2)cc1 (stereo not given)	29
COC(=O)C(Oc1cc(C)c(Cl)c(C)c1)c1ccc(Oc2ccc(Cl)cc2)cc1 (stereo not given)	49
COC(=O)C(Oc1ccc(Cl)cc1)c1ccc(Oc2cccc(C(F)(F)F)c2)cc1 (stereo not given)	47
COC(=O)C(Oc1ccc(C(C)(C)C)cc1)c1ccc(Oc2ccc(Cl)c3ccccc23)cc1 (stereo not given)	39
COC(=O)C(Oc1ccc(C(C)(C)C)cc1)c1ccc(Oc2ccc([N+](=O)[O-])cc2)cc1 (stereo not given)	40
COC(=O)C(Oc1ccc(Cl)c2ccccc12)c1ccc(Oc2ccc(Cl)cc2)cc1 (stereo not given)	-8
COC(=O)C(Oc1ccc2c(c1)CCC2)c1ccc(Oc2ccc(Cl)cc2)cc1 (stereo not given)	51
O=C(O)C(Oc1ccc(Cl)cc1)c1ccc(Oc2ccc(Cl)cc2)cc1 (stereo not given)	50
COC(=O)C(Oc1ccc(Cl)c(C)c1)c1ccc(Oc2ccc(Cl)cc2)cc1 (stereo not given)	39
COC(=O)C(Oc1ccc(Cl)cc1)c1ccc(Oc2ccc(Cl)c3ccccc23)cc1 (stereo not given)	12

Test system: Rattus norvegicus
Assay: Hypolipidemic activity in COBBS-CD rat assessed as reduction in serum sterol level at 0.1% administered with chow diet after 5 days relative to control
Assay type: functional
Parameters: scale not given: the % may be the effect or the level left
How it was run: as §2

SMILES	Activity [%]
COC(=O)C(Oc1ccc(Cl)c(Cl)c1)c1ccc(Oc2ccc(Cl)cc2)cc1 (stereo not given)	24
COC(=O)C(Oc1ccc(C(C)(C)C)cc1Cl)c1ccc(Oc2ccc(Cl)cc2)cc1 (stereo not given)	28
COC(=O)C(Oc1cc(C(C)(C)C)cc(C(C)(C)C)c1)c1ccc(Oc2ccc(Cl)cc2)cc1 (stereo not given)	-6
COC(=O)C(Oc1ccc(C(C)(C)C)cc1)c1ccc(Sc2ccc(Cl)cc2)cc1 (stereo not given)	12
O=C(O)C(Oc1ccc(Oc2ccccc2)cc1)c1ccc(Oc2ccc(Cl)cc2)cc1 (stereo not given)	33
COC(=O)C(Oc1ccc(C23CC4CC(CC(C4)C2)C3)cc1)c1ccc(Oc2ccc(Cl)cc2)cc1 (stereo not given)	3
COC(=O)C(Oc1cc(C)c(Cl)c(C)c1)c1ccc(Oc2ccc(Cl)cc2)cc1 (stereo not given)	21
COC(=O)C(Oc1ccc(Cl)cc1)c1ccc(Oc2cccc(C(F)(F)F)c2)cc1 (stereo not given)	32
COC(=O)C(Oc1ccc(C(C)(C)C)cc1)c1ccc(Oc2ccc(Cl)c3ccccc23)cc1 (stereo not given)	23
COC(=O)C(Oc1ccc(C(C)(C)C)cc1)c1ccc(Oc2ccc([N+](=O)[O-])cc2)cc1 (stereo not given)	10
COC(=O)C(Oc1ccc(Cl)c2ccccc12)c1ccc(Oc2ccc(Cl)cc2)cc1 (stereo not given)	11
COC(=O)C(Oc1ccc2c(c1)CCC2)c1ccc(Oc2ccc(Cl)cc2)cc1 (stereo not given)	25
O=C(O)C(Oc1ccc(Cl)cc1)c1ccc(Oc2ccc(Cl)cc2)cc1 (stereo not given)	31
COC(=O)C(Oc1ccc(Cl)c(C)c1)c1ccc(Oc2ccc(Cl)cc2)cc1 (stereo not given)	39
COC(=O)C(Oc1ccc(Cl)cc1)c1ccc(Oc2ccc(Cl)c3ccccc23)cc1 (stereo not given)	23

Test system: Rattus norvegicus
Assay: Hypolipidemic activity in COBBS-CD rat assessed as reduction in serum sterol level at 0.03% administered with chow diet after 5 days relative to control
Assay type: functional
Parameters: scale not given: the % may be the effect or the level left
How it was run: as §2

SMILES	Activity [%]
COC(=O)C(Oc1ccc(Cl)c(Cl)c1)c1ccc(Oc2ccc(Cl)cc2)cc1 (stereo not given)	26
COC(=O)C(Oc1ccc(C(C)(C)C)cc1Cl)c1ccc(Oc2ccc(Cl)cc2)cc1 (stereo not given)	29
COC(=O)C(Oc1cc(C(C)(C)C)cc(C(C)(C)C)c1)c1ccc(Oc2ccc(Cl)cc2)cc1 (stereo not given)	-12
COC(=O)C(Oc1ccc(C(C)(C)C)cc1)c1ccc(Sc2ccc(Cl)cc2)cc1 (stereo not given)	27
O=C(O)C(Oc1ccc(Oc2ccccc2)cc1)c1ccc(Oc2ccc(Cl)cc2)cc1 (stereo not given)	21
COC(=O)C(Oc1ccc(C23CC4CC(CC(C4)C2)C3)cc1)c1ccc(Oc2ccc(Cl)cc2)cc1 (stereo not given)	16
COC(=O)C(Oc1cc(C)c(Cl)c(C)c1)c1ccc(Oc2ccc(Cl)cc2)cc1 (stereo not given)	22
COC(=O)C(Oc1ccc(Cl)cc1)c1ccc(Oc2cccc(C(F)(F)F)c2)cc1 (stereo not given)	31
COC(=O)C(Oc1ccc(C(C)(C)C)cc1)c1ccc(Oc2ccc(Cl)c3ccccc23)cc1 (stereo not given)	24
COC(=O)C(Oc1ccc(C(C)(C)C)cc1)c1ccc(Oc2ccc([N+](=O)[O-])cc2)cc1 (stereo not given)	-4
COC(=O)C(Oc1ccc(Cl)c2ccccc12)c1ccc(Oc2ccc(Cl)cc2)cc1 (stereo not given)	-3
COC(=O)C(Oc1ccc2c(c1)CCC2)c1ccc(Oc2ccc(Cl)cc2)cc1 (stereo not given)	30
O=C(O)C(Oc1ccc(Cl)cc1)c1ccc(Oc2ccc(Cl)cc2)cc1 (stereo not given)	23
COC(=O)C(Oc1ccc(Cl)c(C)c1)c1ccc(Oc2ccc(Cl)cc2)cc1 (stereo not given)	34
COC(=O)C(Oc1ccc(Cl)cc1)c1ccc(Oc2ccc(Cl)c3ccccc23)cc1 (stereo not given)	17
